ChEMBL document CHEMBL2150944, “Antimalarial activity of pyrroloiminoquinones from the Australian marine sponge Zyzzya sp” (J Med Chem, 2012)
pIC50: −log10 of the molar value. Structures can show the parent of a compound that is named as a salt. Calls of active or inactive are those of the source. The calls are words filed in the database; no cut-off is given here.

Tests used:
XRS6 = assay: Cytotoxicity against Chinese hamster Xrs-6 cells; assay type: cell-based; settings: Cricetulus griseus
HCT-116 = assay: Cytotoxicity against human HCT116 cells; assay type: functional, cell-based
[1] = biological target: DNA topoisomerase 2-alpha (Homo sapiens) (UniProt P11388); assay: Inhibition of topoisomerase 2 by decatenation assay
Chain of DNA topoisomerase 2-alpha (Homo sapiens) (P11388 whole entry): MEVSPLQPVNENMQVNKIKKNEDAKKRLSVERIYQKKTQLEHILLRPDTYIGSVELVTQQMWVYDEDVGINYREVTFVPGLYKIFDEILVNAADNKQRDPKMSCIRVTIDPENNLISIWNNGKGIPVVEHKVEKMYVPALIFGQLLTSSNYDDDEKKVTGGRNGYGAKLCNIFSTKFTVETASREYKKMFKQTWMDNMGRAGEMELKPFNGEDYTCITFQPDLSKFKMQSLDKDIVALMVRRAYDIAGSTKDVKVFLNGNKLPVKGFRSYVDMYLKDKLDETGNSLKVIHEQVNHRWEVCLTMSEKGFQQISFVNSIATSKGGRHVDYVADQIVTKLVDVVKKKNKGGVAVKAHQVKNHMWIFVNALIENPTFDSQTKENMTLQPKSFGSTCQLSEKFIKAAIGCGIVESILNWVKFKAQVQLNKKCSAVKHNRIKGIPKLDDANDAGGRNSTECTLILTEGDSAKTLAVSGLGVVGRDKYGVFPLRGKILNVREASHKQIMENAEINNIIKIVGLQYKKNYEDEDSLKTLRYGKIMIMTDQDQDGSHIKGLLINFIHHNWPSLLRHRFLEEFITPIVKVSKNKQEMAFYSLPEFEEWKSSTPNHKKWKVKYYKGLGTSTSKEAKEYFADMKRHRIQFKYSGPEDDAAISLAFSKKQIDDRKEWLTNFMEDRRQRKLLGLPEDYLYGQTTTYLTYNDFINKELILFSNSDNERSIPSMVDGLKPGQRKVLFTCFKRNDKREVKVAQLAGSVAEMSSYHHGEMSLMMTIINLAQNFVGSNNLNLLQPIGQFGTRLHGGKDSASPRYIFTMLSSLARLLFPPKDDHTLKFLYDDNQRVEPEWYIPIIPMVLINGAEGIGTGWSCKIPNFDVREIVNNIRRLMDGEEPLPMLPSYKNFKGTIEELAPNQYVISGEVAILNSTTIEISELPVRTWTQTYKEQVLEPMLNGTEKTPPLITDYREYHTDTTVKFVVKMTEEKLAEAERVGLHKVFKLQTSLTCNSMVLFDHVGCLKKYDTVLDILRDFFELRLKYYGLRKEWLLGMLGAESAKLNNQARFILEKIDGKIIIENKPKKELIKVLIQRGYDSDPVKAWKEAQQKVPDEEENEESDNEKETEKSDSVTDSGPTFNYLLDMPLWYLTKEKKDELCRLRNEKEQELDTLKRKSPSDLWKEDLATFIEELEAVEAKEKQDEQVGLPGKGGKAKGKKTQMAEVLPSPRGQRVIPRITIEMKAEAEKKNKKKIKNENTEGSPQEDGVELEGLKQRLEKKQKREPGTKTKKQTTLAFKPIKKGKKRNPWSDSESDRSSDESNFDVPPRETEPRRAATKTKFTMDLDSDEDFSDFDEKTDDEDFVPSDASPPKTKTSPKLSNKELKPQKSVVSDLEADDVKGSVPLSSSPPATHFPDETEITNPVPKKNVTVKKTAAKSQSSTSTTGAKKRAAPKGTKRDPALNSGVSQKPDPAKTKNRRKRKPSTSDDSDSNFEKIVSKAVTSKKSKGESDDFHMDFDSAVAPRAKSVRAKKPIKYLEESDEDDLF

Plasmodium falciparum [2] = assay: Antimalarial activity against chloroquine-sensitive Plasmodium falciparum 3D7 trophozoite stage assessed as growth inhibition at 360 nM after 10 hrs by [3H]-hypoxanthine incorporation assay; assay type: functional, organism-based
Procedure, shortened: (§1)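 Synchronous 3D7 rings (~10−16 h post-invasion) or trophozoites (~24−30 h post-invasion) were used at 0.5% parasitemia and 5% hematocrit. Cultures were exposed to compound or 0.04% DMSO vehicle for 4, 6 or 10 h, then washed. Triplicate wells received 0.5 μCi 3H-hypoxanthine, and incorporation was counted after ~48−72 h. Results are % growth versus matched vehicle controls, from ≥2 independent experiments.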

[3] = Half life in human liver microsomes at 1 uM after 60 mins; assay type: ADME, Microsome
Procedure, shortened: (§2)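 1 μM compound incubated at 37 °C with human or mouse liver microsomes (0.4 mg/mL protein) in 0.1 M phosphate pH 7.4. Reaction started with an NADPH-regenerating system plus MgCl2 and quenched with ice-cold acetonitrile at time points up to 60 min. Parent loss is followed by LC−MS and fitted to exponential decay, giving half-life and in vitro CLint.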

[4] = Selectivity index, ratio of IC50 for human HEK293 cells to IC50 for chloroquine-resistant Plasmodium falciparum Dd2; assay type: toxicity, cell-based; settings: read-out: Ratio IC50
[5] = Intrinsic clearance in mouse liver microsomes assessed as per mg of protein at 1 uM after 60 mins; assay type: ADME, Microsome; settings: read-out: CLH; procedure, shortened: as §2
[6] = Half life in mouse liver microsomes at 1 uM after 60 mins; assay type: ADME, Microsome; procedure, shortened: as §2
Plasmodium berghei [7] = assay: Antimalarial activity against chloroquine-sensitive Plasmodium berghei ANKA infected in Swiss albino mouse assessed as suppression of parasitemia at 8 mg/kg/day, ip measured on day 1 post infection by Giemsa staining relative to control; assay type: functional; settings: route intraperitoneal
Plasmodium falciparum [8] = assay: Antimalarial activity against chloroquine-sensitive Plasmodium falciparum 3D7 ring stage assessed as growth inhibition upto 360 nM after 10 hrs by [3H]-hypoxanthine incorporation assay; assay type: functional, organism-based; procedure, shortened: as §1
[9] = Plasma concentration in Swiss mouse at 8 mg/kg, sc administered as suspension measured 1 hr post dose; assay type: ADME, organism-based; parameters: dose 8 mg/kg, route subcutaneous
Procedure, shortened: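 Nonfasted male Swiss outbred mice (26−34 g) received a nominal 8 mg/kg subcutaneously into the dorsal skinfold. The compound was given as a suspension in saline vehicle containing 5−7% DMSO. Blood was taken by cardiac puncture under isoflurane at 0.25, 1 or 4 h, with n = 2 mice per time point, into stabilizer-containing heparinized tubes. Plasma was acetonitrile-precipitated and quantified by UPLC−MS.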

HEK293 = assay: Cytotoxicity against human HEK293 cells assessed as growth inhibition after 72 hrs by Alamar blue assay; assay type: cell-based; settings: HEK293, 72 h
Procedure, shortened: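 HEK293 adherent cells (3000/well) were incubated with compound for 72 h at 37 °C and 5% CO2. Medium was removed, then 10% Alamar Blue was added for 5−6 h. Fluorescence was read at ex 535/em 590 nm. Inhibition was normalised to DMSO and 10 μM puromycin controls. IC50 came from nonlinear variable-slope regression of % inhibition against log dose.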

Plasmodium berghei [10] = assay: Antimalarial activity against chloroquine-sensitive Plasmodium berghei ANKA infected in Swiss albino mouse assessed as suppression of parasitemia at 8 mg/kg/day, ip measured on day 4 post infection by Giemsa staining relative to control; assay type: functional; settings: route intraperitoneal
Plasmodium falciparum [11] = assay: Antimalarial activity against chloroquine-resistant Plasmodium falciparum Dd2 assessed as growth inhibition after 72 hrs by DAPI staining; assay type: functional, organism-based; settings: Dd2, 72 h
Procedure, shortened: (§3)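 P. falciparum 3D7 or Dd2 at 2% or 3% parasitemia, 0.3% hematocrit, exposed 72 h at 37 °C, 5% CO2. Staining with DAPI plus saponin and Triton X-100, 5 h at room temperature in the dark, then confocal imaging and automated counting of parasite spots. Percent inhibition is calculated against DMSO and 2 μM artemisinin controls.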

[12] = Intrinsic clearance in human liver microsomes assessed as per mg of protein at 1 uM after 60 mins; assay type: ADME, Microsome; settings: read-out: CLH; procedure, shortened: as §2
[13] = Selectivity index, ratio of IC50 for human HEK293 cells to IC50 for chloroquine-sensitive Plasmodium falciparum 3D7; assay type: toxicity, cell-based; settings: read-out: Ratio IC50
[14] = Toxicity in Swiss albino mouse for 4 days; assay type: organism-based; settings: in vivo
Procedure, shortened: (§4)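 Healthy mice dosed subcutaneously daily for 4 consecutive days, compound in Tween 80/ethanol (7/3 v/v) diluted 10-fold in distilled water (~0.2 mL). Mice are assessed before and after dosing for weight loss >10%, ruffled coat, shaking, severe pallor, reduced activity and behaviour changes.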

Plasmodium berghei [15] = assay: Antimalarial activity against chloroquine-sensitive Plasmodium berghei ANKA infected in Swiss albino mouse assessed as suppression of parasitemia at 8 mg/kg/day, ip measured on day 2 post infection by Giemsa staining relative to control; assay type: functional; settings: route intraperitoneal
Plasmodium berghei [16] = assay: Antimalarial activity against chloroquine-sensitive Plasmodium berghei ANKA infected in Swiss albino mouse assessed as suppression of parasitemia at 8 mg/kg/day, ip measured on day 3 post infection by Giemsa staining relative to control; assay type: functional; settings: route intraperitoneal
Plasmodium falciparum [17] = assay: Antimalarial activity against chloroquine-sensitive Plasmodium falciparum 3D7 assessed as growth inhibition after 72 hrs by DAPI staining; assay type: functional, organism-based; settings: 3D7, 72 h; procedure, shortened: as §3
Plasmodium falciparum [18] = assay: Antimalarial activity against chloroquine-sensitive Plasmodium falciparum 3D7 trophozoite stage assessed as growth inhibition at 180 nM after 10 hrs by [3H]-hypoxanthine incorporation assay; assay type: functional, organism-based; procedure, shortened: as §1
Mus musculus [19] = assay: Toxicity in Swiss albino mouse assessed as ruffled coat at 8 mg/kg/day for 4 days; assay type: organism-based; settings: in vivo, 96 h; procedure, shortened: as §4
Mus musculus [20] = assay: Toxicity in Swiss albino mouse assessed as reduced activity upto 4 mg/kg/day, sc for 4 days; assay type: organism-based; parameters: route subcutaneous; settings: in vivo, 96 h; procedure, shortened: as §4
Plasmodium falciparum [21] = assay: Antimalarial activity against chloroquine-sensitive Plasmodium falciparum 3D7 ring stage assessed as growth inhibition at 408 nM after 10 hrs by [3H]-hypoxanthine incorporation assay; assay type: functional, organism-based
Procedure, shortened: (§5)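 Synchronous 3D7 rings (~10−16 h post-invasion) or trophozoites (~24−30 h post-invasion), 0.5% parasitemia, 5% hematocrit, exposed 4, 6 or 10 h to compound or 0.04% DMSO vehicle. Cultures are washed, plated in triplicate with 0.5 μCi 3H-hypoxanthine, and incorporation is counted after ~48−72 h. Percent growth is relative to matched vehicle controls, from at least two independent experiments.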

Mus musculus [22] = assay: Toxicity in Swiss albino mouse assessed as ruffled coat upto 4 mg/kg/day for 4 days; assay type: organism-based; settings: in vivo, 96 h; procedure, shortened: as §4
Plasmodium falciparum [23] = assay: Antimalarial activity against chloroquine-sensitive Plasmodium falciparum 3D7 trophozoite stage assessed as growth inhibition at 408 nM after 10 hrs by [3H]-hypoxanthine incorporation assay; assay type: functional, organism-based; procedure, shortened: as §5
Mus musculus [24] = assay: Toxicity in Swiss albino mouse assessed as reduced activity at 8 mg/kg/day, sc for 4 days; assay type: organism-based; parameters: route subcutaneous; settings: in vivo, 96 h; procedure, shortened: as §4
Mus musculus [25] = assay: Toxicity in Swiss albino mouse assessed as body weight loss > 10 % at 8 mg/kg/day, sc for 4 days; assay type: organism-based; parameters: route subcutaneous; settings: in vivo, 96 h; procedure, shortened: as §4
Mus musculus [26] = assay: Toxicity in Swiss albino mouse assessed as body weight loss > 10 % upto 4 mg/kg/day, sc for 4 days; assay type: organism-based; parameters: route subcutaneous; settings: in vivo, 96 h; procedure, shortened: as §4
Plasmodium falciparum [27] = assay: Antimalarial activity against chloroquine-sensitive Plasmodium falciparum 3D7 ring stage assessed as growth inhibition at 204 nM after 10 hrs by [3H]-hypoxanthine incorporation assay; assay type: functional, organism-based; procedure, shortened: as §5
Mus musculus [28] = assay: Toxicity in Swiss albino mouse assessed as behaviour changes upto 4 mg/kg/day, sc for 4 days; assay type: organism-based; parameters: route subcutaneous; settings: in vivo, 96 h; procedure, shortened: as §4
Plasmodium falciparum [29] = assay: Antimalarial activity against chloroquine-sensitive Plasmodium falciparum 3D7 trophozoite stage assessed as growth inhibition at 204 nM after 10 hrs by [3H]-hypoxanthine incorporation assay; assay type: functional, organism-based; procedure, shortened: as §5
[30] = Plasma concentration in Swiss mouse at 8 mg/kg, sc administered as solution measured 1 hr post dose; assay type: ADME, organism-based; parameters: dose 8 mg/kg, route subcutaneous
Procedure, shortened: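 Nonfasted male Swiss outbred mice (26−34 g), nominal 8 mg/kg subcutaneous into the dorsal skinfold in saline vehicle with 5−7% DMSO. Blood is drawn by cardiac puncture under isoflurane at 0.25, 1 or 4 h (n = 2 per time point) into stabilizer. Plasma is precipitated with acetonitrile and quantified by UPLC−MS against standards in blank mouse plasma.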

Mus musculus [31] = assay: Toxicity in Swiss albino mouse assessed as severe pallor upto 4 mg/kg/day, sc for 4 days; assay type: organism-based; parameters: route subcutaneous; settings: in vivo, 96 h; procedure, shortened: as §4
Plasmodium berghei [32] = assay: Antimalarial activity against chloroquine-sensitive Plasmodium berghei ANKA infected in Swiss albino mouse assessed as suppression of parasitemia at 4 mg/kg/day, ip measured on day 4 post infection by Giemsa staining; assay type: functional, organism-based
Mus musculus [33] = assay: Toxicity in Swiss albino mouse assessed as shaking upto 4 mg/kg/day, sc for 4 days; assay type: organism-based; parameters: route subcutaneous; settings: in vivo, 96 h; procedure, shortened: as §4

Cn1cc2c3c1C(=O)C(N/C=C/c1ccc(O)cc1)=CC3=NCC2 [MAKALUVAMINE E]
pIC50 (XRS6): 7.10 | pIC50 (HCT-116): < 6.77

O=C1C(NC2Cc3cc(Br)c(O)cc3S2)=CC2=NCCc3c[nH]c1c32 (stereo unspecified) [MAKALUVAMINE F]
IC90 [1]: 25000 nM | pIC50 (XRS6): 7.10 | pIC50 (HCT-116): < 6.77

Cn1cc2c3c1C(=O)C(N/C=C/c1ccc(O)cc1)=CC3=[N+](C)CC2.O=C([O-])C(F)(F)F [MAKALUVAMINE G]
growth inhibition (GI) (Plasmodium falciparum [2]): Active | half-life at 1 µM [3]: 8.8 min | selectivity ratio [4]: 51 | microsomal CLint at 1 µM [5]: 235 µL/min/mg | half-life at 1 µM [6]: 7.4 min | Activity (Plasmodium berghei [7]): 10% | growth inhibition (GI) (Plasmodium falciparum [8]): inactive | concentration at 1 h [9]: < 40 nM | pIC50 (HEK293): 5.70 | Activity (Plasmodium berghei [10]): 48% | pIC50 (Plasmodium falciparum [11]): 7.41 | microsomal CLint at 1 µM [12]: 197 µL/min/mg | selectivity ratio [13]: 55 | MTD at 96 h [14]: 8 mg/kg/day | Activity (Plasmodium berghei [15]): 35% | Activity (Plasmodium berghei [16]): 47% | pIC50 (Plasmodium falciparum [17]): 7.44 | growth inhibition (GI) (Plasmodium falciparum [18]): Active

C[N+]1=C2C=C(NCCc3ccc(O)cc3)C(=O)c3[nH]cc(c32)CC1.O=C([O-])C(F)(F)F [MAKALUVAMINE J TFA SALT]
Activity (Mus musculus [19]): Toxic | half-life at 1 µM [3]: > 350 min | Activity (Mus musculus [20]): Non-toxic | selectivity ratio [4]: 54 | microsomal CLint at 1 µM [5]: 41 µL/min/mg | growth inhibition (GI) (Plasmodium falciparum [21]): Active | half-life at 1 µM [6]: 42 min | Activity (Mus musculus [22]): Non-toxic | pIC50 (HEK293): 5.92 | growth inhibition (GI) (Plasmodium falciparum [23]): Active | Activity (Mus musculus [24]): Toxic | pIC50 (Plasmodium falciparum [11]): 7.66 | Activity (Mus musculus [25]): Toxic | Activity (Mus musculus [26]): Non-toxic | microsomal CLint at 1 µM [12]: < 5 µL/min/mg | growth inhibition (GI) (Plasmodium falciparum [27]): Active | selectivity ratio [13]: 48 | Activity (Mus musculus [28]): Non-toxic | growth inhibition (GI) (Plasmodium falciparum [29]): Active | concentration at 1 h [30]: 1700 nM | Activity (Mus musculus [31]): Non-toxic | pIC50 (Plasmodium falciparum [17]): 7.60 | Activity (Plasmodium berghei [32]): inactive | Activity (Mus musculus [33]): Non-toxic

Cn1cc2c3c1C(=O)C(NCCc1ccc(O)cc1)=CC3=NCC2 [MAKALUVAMINE K TFA SALT]
selectivity ratio [4]: 4 | pIC50 (HEK293): 5.96 | pIC50 (Plasmodium falciparum [11]): 6.52 | selectivity ratio [13]: 3 | pIC50 (Plasmodium falciparum [17]): 6.40

C[N+]1=C2C=C(N/C=C/c3ccc(O)cc3)C(=O)c3[nH]cc(c32)CC1 [MAKALUVAMINE L]
selectivity ratio [4]: 66 | pIC50 (HEK293): 5.85 | pIC50 (Plasmodium falciparum [11]): 7.68 | selectivity ratio [13]: 35 | pIC50 (Plasmodium falciparum [17]): 7.40

Cn1cc2c3c1C(=O)c1[nH]cc(-c4ccc(O)cc4)c1C3=[N+](C)CC2 [TSITSIKAMMAMINE C TRIFLUROACETATE]
selectivity ratio [4]: 200 | growth inhibition (GI) (Plasmodium falciparum [21]): Active | pIC50 (HEK293): 5.44 | growth inhibition (GI) (Plasmodium falciparum [23]): Active | pIC50 (Plasmodium falciparum [11]): 7.74 | growth inhibition (GI) (Plasmodium falciparum [27]): Active | selectivity ratio [13]: 276 | growth inhibition (GI) (Plasmodium falciparum [29]): Active | pIC50 (Plasmodium falciparum [17]): 7.89
